ChEMBL document CHEMBL1125330, “N-substituted pyrazino[2,3-c][1,2,6]thiadiazine 2,2-dioxides. A new class of diuretics” (J Med Chem, 1992)

Assays:
Rattus norvegicus [1] = organism: Rattus norvegicus; assay: Mean sodium excretion in rats (Control/Drug treatment value); value 0.52/2.02; format: ADME, organism-based; conditions: in vivo
Rattus norvegicus [2] = organism: Rattus norvegicus; assay: Mean urinary output in rats (Control/Drug treatment value); value 24.0/36.5; format: ADME, organism-based, Urine; conditions: in vivo
Outline: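 Water-loaded male Sprague-Dawley rats (HC/CFY, 175-200 g), eight per group, deprived of food and water 18 h. Single oral gavage of 20-25 mg/kg (some 10 mg/kg) in 1% CMC/0.1% Tween 80, then distilled water 2.5 mL/100 g bw po. Cumulative urine over 6 h in metabolic cages; mean mL/6 h/kg bw vs vehicle group.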

Rattus norvegicus [3] = organism: Rattus norvegicus; assay: Dose required to produce increase in 50 % in urine production vs control groups; format: functional; conditions: Rattus norvegicus, Urine
Outline: (§1)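 Male Sprague-Dawley rats (HC/CFY, 175-200 g), fasted and water-deprived 18 h before and during the test. Compound dosed by gavage in 1% carboxymethyl cellulose/0.1% Tween 80, then water load 2.5 mL/100 g bw po. Urine collected 6 h in metabolic cages; Na+ by flame photometry. Effective doses vs vehicle controls derived by linear regression of dose-response data.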

Rattus norvegicus [4] = organism: Rattus norvegicus; assay: Dose required to produce increase in 200 % in urine production vs control groups; format: functional; outline: as §1
Rattus norvegicus [5] = assay: Dose required to produce an excretion of 2 mequiv of Na+/kg bw/6h vs control groups; format: functional; outline: as §1
Rattus norvegicus [6] = assay: Post dosing time interval of maximum activity; format: functional
Outline: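 Interval of peak activity taken from timed urine collections (0-1, 1-2, 2-3, 3-4, 4-6 h) after a single oral dose in water-loaded fasted rats, […]. Urine volume and Na+ excretion followed over time.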

Rattus norvegicus [7] = assay: Mean sodium excretion in rats when compound administered at 0 mg/kg po and vehicle dosed at 0 umol/kg; format: ADME, organism-based; set-up: dose 0 mg/kg, route oral; conditions: in vivo
Outline: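 Male Sprague-Dawley rats (HC/CFY, 175-200 g) fasted and water-deprived 18 h before and during the test. Dosed by gavage at 2.5-160 mg/kg in 1% carboxymethyl cellulose/0.1% Tween 80, 0.5 mL/100 g bw. Immediately hydrated with water (2.5 mL/100 g bw, po). Urine collected 6 h in metabolic cages; Na+ and K+ by flame photometry; mean mequiv/6 h/kg bw; nonpaired Student t-test.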

Rattus norvegicus [8] = assay: Mean urinary output in rats when compound administered at 0 mg/kg po and vehicle dosed at 0 umol/kg; format: ADME, organism-based, Urine; set-up: dose 0 mg/kg, route oral; conditions: in vivo
Outline: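 Water-loaded male Sprague-Dawley rats (HC/CFY, 175-200 g) fasted and without water for 18 h. Oral gavage of 2.5-160 mg/kg in 1% CMC with 0.1% Tween 80, then distilled water 2.5 mL/100 g po. Urine collected 6 h in metabolic cages, mean output in mL/6 h/kg bw. Unpaired Student t-test against vehicle; dose-response by linear regression.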

Rattus norvegicus [9] = organism: Rattus norvegicus; conditions: in vivo, po, 80 mg/kg
Rattus norvegicus [10] = assay: Mean potassium excretion in rats when compound administered at 0 mg/kg po and vehicle dosed at 0 umol/kg; format: ADME, organism-based; set-up: dose 0 mg/kg, route oral; conditions: in vivo
Outline: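 Male Sprague-Dawley rats (HC/CFY, 175-200 g), no food or water for 18 h before and during the test. Single gavage dose (2.5-160 mg/kg; vehicle 1% carboxymethyl cellulose/0.1% Tween 80, 0.5 mL/100 g bw), then distilled water 2.5 mL/100 g bw po. Individual metabolic cages, 6 h urine. K+ by flame photometry, Cl- colorimetric, as mequiv/6 h/kg bw; unpaired Student t-test vs control.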

Na (Rattus norvegicus [1])	V (Rattus norvegicus [2])	V (Rattus norvegicus [8])	V (Rattus norvegicus [9])	Compound	ED50 (Rattus norvegicus [3]) [mg/kg]	ED200 (Rattus norvegicus [4]) [mg/kg]	ED2 (Rattus norvegicus [5]) [mg/kg]	Time (Rattus norvegicus [6]) [h]	Na (Rattus norvegicus [7])	K (Rattus norvegicus [10])
3.9	1.5	–	–	CCc1nc2c(nc1C)C(N)=NS(=O)(=O)N2C	–	–	–	–	–	–
–	–	24.04 ml 6hr-1 (kg of body weight)-1	75.5 ml 6hr-1 (kg of body weight)-1	NS(=O)(=O)c1cc(C(=O)O)c(NCc2ccco2)cc1Cl [FUROSEMIDE]	12.1	70.59	12.95	1	0.39 m equiv 6hr-1 kg-1 (body weight)-1	0.47 m equiv 6hr-1 kg-1 (body weight)-1
